From ChEMBL document CHEMBL1121361, “Studies on the synthesis of chemotherapeutics. 10. Synthesis and antitumor activity of N-acyl- and N-(alkoxycarbonyl)-5-fluorouracil derivatives” (1980)

Tests used:
Mus musculus [1] = assay: Antitumor activity against P-388 Leukemia in female BDF1 mice expressed as percent T/C at dose 50 mg/kg; type: functional
Method in brief: (§1)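 P-388 leukemia, 10⁶ cells implanted ip in BDF₁ mice, five per group. Test agents dissolved or suspended in 0.3% CMC-Na and dosed orally once daily for 9 days, beginning 1 day after implantation. Activity expressed as treated/control ratio of median survival time.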

P388 [2] = assay: Percentage change in median survival time of P388 (leukemia) inoculated female mice following 200 mg/kg p.o.; conditions: route oral
P388 [3] = assay: Percentage change in median survival time of P388 (leukemia) inoculated female mice following 25 mg/kg p.o.; conditions: route oral
P388 [4] = assay: Percentage change in median survival time of P388 (leukemia) inoculated female mice following 100 mg/kg p.o.; conditions: route oral
P388 [5] = assay: Percentage change in median survival time of P388 (leukemia) inoculated female mice following 30 mg/kg p.o.; conditions: route oral
Mus musculus [6] = assay: Antitumor activity against MH 134 cells in female C3H mice expressed as percent T/C at dose 200 mg/kg
Mus musculus [7] = assay: Antitumor activity against L-1210 in female BDF1 mice expressed as percent T/C at dose 300 mg/kg; type: functional
Method in brief: (§2)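 L-1210 leukemia, 10⁶ cells implanted ip into BDF₁ mice (five females per group, 17–23 g). Compound dissolved or suspended in 0.3% CMC-Na, given orally once daily for 5 days starting 1 day after implantation. Activity taken as the ratio of median survival time, treated vs control.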

Mus musculus [8] = assay: Antitumor activity against Meth A cells in female Balb/c mice expressed as percent T/C at dose 100 mg/kg
Mus musculus [9] = assay: Antitumor activity against Meth A cells in female Balb/c mice expressed as percent T/C at dose 200 mg/kg
Mus musculus [10] = assay: Antitumor activity against Meth A cells in female Balb/c mice expressed as percent T/C at dose 50 mg/kg
Mus musculus [11] = assay: Antitumor activity against L-1210 in female BDF1 mice expressed as percent T/C at dose 200 mg/kg; type: functional; method in brief: as §2
Mus musculus [12] = assay: Antitumor activity against L-1210 in female BDF1 mice expressed as percent T/C at dose 50 mg/kg; type: functional; method in brief: as §2
Mus musculus [13] = assay: Antitumor activity against MH 134 cells in female C3H mice expressed as percent T/C at dose 100 mg/kg
Mus musculus [14] = assay: Antitumor activity against MH 134 cells in female C3H mice expressed as percent T/C at dose 50 mg/kg
Mus musculus [15] = assay: Antitumor activity against P-388 Leukemia in female BDF1 mice expressed as percent T/C at dose 12.5 mg/kg; type: functional; method in brief: as §1
Mus musculus [16] = assay: Antitumor activity against L-1210 in female BDF1 mice expressed as percent T/C at dose 100 mg/kg; type: functional; method in brief: as §2
Mus musculus [17] = assay: Antitumor activity against L-1210 cells in female BDF1 mice expressed as percent T/C at dose 100 mg/kg; type: functional; method in brief: as §2
Mus musculus [18] = assay: Antitumor activity against L-1210 cells in female BDF1 mice expressed as percent T/C at dose 200 mg/kg; type: functional; method in brief: as §2
Mus musculus [19] = assay: Antitumor activity against L-1210 cells in female BDF1 mice expressed as percent T/C at dose 50 mg/kg; type: functional; method in brief: as §2
Mus musculus [20] = assay: Antitumor activity against L-1210 cells in female BDF1 mice expressed as percent T/C at dose 300 mg/kg; type: functional; method in brief: as §2
Mus musculus [21] = assay: Antitumor activity against MH 134 cells in female C3H mice expressed as percent T/C at dose 50 mg/kg; remark: listed apart in the source
Mus musculus [22] = assay: Antitumor activity against MH 134 cells in female C3H mice expressed as percent T/C at dose 200 mg/kg; remark: listed apart in the source
Mus musculus [23] = assay: Antitumor activity against MH 134 cells in female C3H mice expressed as percent T/C at dose 100 mg/kg; remark: listed apart in the source

SMILES | T/C (Mus musculus [1]) | T/C (P388 [2]) | T/C (P388 [3]) | T/C (P388 [4]) | further results
CCOC(=O)n1cc(F)c(=O)n(C(=O)CC)c1=O | 112% | 52% | 105% | 82% | –
O=C(OCc1ccccc1)n1c(=O)[nH]cc(F)c1=O | 101% | 96% | – | 110% | –
CCOC(=O)n1cc(F)c(=O)n(C(=O)c2ccccc2C)c1=O | 125% | 164% | 112% | 127% | –
Cc1ccccc1C(=O)n1c(=O)c(F)cn(C(=O)C(C)C)c1=O | 112% | 169% | 110% | 116% | –
Cc1ccccc1C(=O)n1c(=O)[nH]cc(F)c1=O | 127% | – | – | 103% | T/C (P388 [5]): 124%
Cc1ccccc1C(=O)n1c(=O)c(F)cn(C(=O)Oc2ccccc2)c1=O | 106% | 135% | 100% | 129% | –
CCC(=O)n1cc(F)c(=O)n(C(=O)c2ccccc2C)c1=O | 112% | 138% | 103% | 136% | –
CCC(=O)n1cc(F)c(=O)n(C(=O)c2ccccc2)c1=O | 119% | 90% | 110% | 130% | –
O=c1[nH]c(=O)n(C2CCCO2)cc1F (stereo unspecified) [TEGAFUR] | 104% | 106% | 115% | 136% | T/C (Mus musculus [6]): 57%; T/C (Mus musculus [7]): 102%; T/C (Mus musculus [8]): 53%; T/C (Mus musculus [9]): 19%; T/C (Mus musculus [10]): 82%; T/C (Mus musculus [11]): 143%; T/C (Mus musculus [12]): 110%; T/C (Mus musculus [13]): 58%; T/C (Mus musculus [14]): 70%; T/C (Mus musculus [15]): 111%; T/C (Mus musculus [16]): 124%
COC(=O)n1cc(F)c(=O)n(C(=O)c2ccccc2C)c1=O | 112% | 142% | 101% | 138% | –
CCCCCCC(=O)n1c(=O)c(F)cn(C(=O)OCC)c1=O | 119% | 74% | 110% | 118% | –
CC(=O)n1cc(F)c(=O)n(C(C)=O)c1=O | 103% | – | 112% | 86% | T/C (Mus musculus [15]): 103%
O=c1[nH]cc(F)c(=O)[nH]1 [FLUOROURACIL] | 76% | – | 135% | – | T/C (Mus musculus [15]): 127%
CC(=O)n1c(=O)c(F)cn(C(=O)c2ccccc2C)c1=O | 114% | – | 97% | 108% | T/C (Mus musculus [15]): 111%
Cc1ccccc1C(=O)n1c(=O)c(F)cn(C(=O)O[C@H]2CCC3(C)C(=CCC4[C@@H]3CCC3(C)[C@@H](C(C)CCCC(C)C)CC[C@@H]43)C2)c1=O (stereo partly specified) | 98% | 112% | – | 100% | –
CCOC(=O)n1cc(F)c(=O)n(C(=O)c2ccccc2)c1=O | 116% | 83% | 103% | 123% | –
CCCCCCOC(=O)n1cc(F)c(=O)n(C(=O)c2ccccc2C)c1=O | 106% | 147% | 100% | 96% | –
CC(=O)n1cc(F)c(=O)n(C(=O)c2ccccc2)c1=O | 116% | 99% | 108% | 144% | –
CC(=O)n1cc(F)c(=O)n(C(=O)c2ccccc2C)c1=O | 111% | 121% | 121% | 151% | T/C (Mus musculus [17]): 128%; T/C (Mus musculus [18]): 136%; T/C (Mus musculus [19]): 110%; T/C (Mus musculus [8]): 58%; T/C (Mus musculus [9]): 32%; T/C (Mus musculus [20]): 167%; T/C (Mus musculus [21]): 61%; T/C (Mus musculus [10]): 71%; T/C (Mus musculus [22]): 25%; T/C (Mus musculus [23]): 43%
Cc1ccccc1C(=O)n1c(=O)c(F)cn(C(=O)OCc2ccccc2)c1=O | 108% | 110% | – | 125% | –
O=C(Oc1ccccc1)n1cc(F)c(=O)n(C(=O)c2ccccc2)c1=O | 112% | 107% | 99% | 119% | –
O=C(Oc1ccccc1)n1c(=O)[nH]cc(F)c1=O | 101% | – | 112% | 83% | T/C (Mus musculus [15]): 97%
CC(=O)n1cc(F)c(=O)n(C(=O)OCc2ccccc2)c1=O | 105% | 112% | – | 116% | –
CCOC(=O)n1cc(F)c(=O)n(C(C)=O)c1=O | 115% | – | 103% | 59% | T/C (Mus musculus [15]): 94%
